# High-throughput results: PubChem BioAssay, The Scripps Research Institute Molecular Screening Center
# Most compounds without a hit are left out; they make up all but 2.3% or so of the library.
# TAAR1 ag = human TAAR1 agonists, primary screen, Fluo-8 calcium fluorescence, CHO RD-HGA16 cells | activation, % at 3 µM | 360,000 compounds, 0.99% hits | vehicle wells 0%, saturating PEA agonist 100%;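 active = activation above the mean activation of all test compounds in the run plus 3 SD, cut at about 38% in these data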
#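 Assay system – CHO-derived RD-HGA16 cells with stable Gα16 and human TAAR1 · Compound dosing – one-point dosing at 3 µM (nominal) · Incubation – 17-24 h seeding, 75 min 37 °C dye, 30 min RT · Measured by – kinetic Fluo-8 calcium fluorescence · Control set – DMSO vehicle as 0%, PEA at EC100 as 100% · Repeats – single well for each compound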
# OXTR potentiator = human OXTR potentiators, primary screen, fluorescence, CHO-OTR cells, Fluo-8 calcium | Oxytocin receptor (Homo sapiens), P30559 | Fluo-8 calcium fluorescence, potentiator mode; 0% = oxytocin EC15, 100% = EC100 | activation, % at 3 µM | 320,000 compounds, 0.061% hits | AID 2445, 2010;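 active = activation above that plate's cutoff, the mean activation of tested compounds plus 3 SD, cut at about 6.6% in these data, passing the limit was not always enough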;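 note: 100% uses oxytocin at 75 nM as the full agonist control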
#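 Material: CHO-OTR cells, human receptor; compound dosing: single dose, 3.0 µM nominal final compound concentration; schedule: 6 min compound pre-incubation at room temperature, 100 s kinetic read; measured by: kinetic Fluo-8 calcium fluorescence; read-out basis: % activation vs EC15 and EC100 oxytocin; controls: EC15 oxytocin alone as 0%, 75 nM oxytocin as 100%; replicates: singlicate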
# TAAR1 antag = human TAAR1 antagonists, primary screen, Fluo-8 calcium fluorescence, CHO RD-HGA16 cells | 360,000 compounds, 1.5% hits | antagonist | Trace amine-associated receptor 1 (Homo sapiens), Q96RJ0 | AID 624466, 2012 | inhibition, % at 3 µM;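 active = inhibition above a per-plate cutoff, the mean inhibition of test compounds on that plate plus 3 SD, cut at about 49% in these data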;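 note: 0% = DMSO plus EC80 beta-PEA response and 100% = DMSO alone without agonist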
#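 Test system: hTAAR1-expressing CHO RD-HGA16 cells, Gα16-coupled; Probe or stimulus: EC80 β-phenethylamine stimulus; Compound dosing: single nominal final test compound concentration of 3 µM; Timing: 140 s kinetic read after compound, 140 s after agonist; Signal: Fluo-8 calcium-sensitive fluorescence; Measure: % inhibition of agonist calcium response; Controls: DMSO and EC80 PEA controls.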
# V1R ag counter = agonists of human V1a receptor, primary screen, counter-screen for OXTR agonist project, fluorescence, CHO-V1R cells. activation, % at 3 µM. Fluo-8 calcium fluorescence, agonist mode; 0% DMSO, 100% 3 nM vasopressin. Vasopressin V1a receptor (Homo sapiens), P37288. 320,000 compounds, 0.25% hits;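 active = activation above the mean activation of all tested compounds plus 3 SD, per screening run, cut at about 20% in these data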;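 note: signal is peak over basal fluorescence ratio across a 100 second FLIPR read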
# Target sequence (P37288 whole entry, looked up): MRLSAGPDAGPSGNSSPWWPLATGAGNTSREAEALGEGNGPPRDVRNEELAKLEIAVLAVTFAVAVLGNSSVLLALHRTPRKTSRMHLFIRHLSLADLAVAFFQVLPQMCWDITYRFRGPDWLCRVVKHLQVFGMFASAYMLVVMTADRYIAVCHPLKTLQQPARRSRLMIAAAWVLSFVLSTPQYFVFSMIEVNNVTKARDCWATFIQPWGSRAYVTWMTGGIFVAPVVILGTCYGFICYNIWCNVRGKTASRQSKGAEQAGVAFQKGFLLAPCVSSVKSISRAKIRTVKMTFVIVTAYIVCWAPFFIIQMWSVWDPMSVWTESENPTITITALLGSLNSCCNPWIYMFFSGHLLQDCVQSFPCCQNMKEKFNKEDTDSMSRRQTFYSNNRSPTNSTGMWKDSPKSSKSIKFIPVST
# OXTR ag = human OXTR agonists, primary screen, fluorescence, CHO-OTR cells, Fluo-8 calcium. Oxytocin receptor (Homo sapiens), P30559. Fluo-8 calcium fluorescence; normalized: DMSO 0%, oxytocin 100%. activation, % at 3 µM. 320,000 compounds, 0.32% hits. AID 2435, 2010;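 active = activation above the mean of all tested compounds plus 3 SD, cutoff set per screening run, cut at about 20% in these data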;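 note: peak over basal fluorescence ratio from a 100 s FLIPR kinetic read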
# The depositor's hits bear a star; · = not tested or not shown.
SMILES,TAAR1 ag,OXTR potentiator,TAAR1 antag,V1R ag counter,OXTR ag
CC1(C)Cc2c(sc(NC(=O)c3ccc(C(=O)c4ccccc4)cc3)c2C(N)=O)C(C)(C)N1,46*,-15,17,9,17
Cc1ccc(C(=O)N2N=C(c3cccc(NS(C)(=O)=O)c3)CC2c2cccs2)cc1 (stereo not drawn),11,-9,51*,4,2
NC(COCc1ccccc1)c1csc(Nc2nccc(C(F)(F)F)n2)n1 (stereo not drawn),15,·,-17,·,·
COC(=O)c1nc[nH]c1[N+](=O)[O-],3,·,-10,·,·
COC(=O)c1cc2c(C)c(C)c3ccccn3c-2c1C(=O)OC,17,-19,63*,1,-2
CCN(CC)S(=O)(=O)c1ccc(N2CCOCC2)c(NC(=O)c2cccc3c(=O)c(C)c(-c4ccccc4)oc23)c1,9,-15,54*,1,-2
CCOC(=O)c1csc(NC(=O)C2=COCCO2)n1,0,0,-14,1,0
COc1ccccc1CNC(=O)COc1ccccc1C(=O)c1cnn(-c2ccccc2)c1,6,-12,57*,2,-2
O=C(Nc1cccc(-c2cnc3ccccc3n2)c1)c1ccncc1,12,1,28,2,0
Cc1cc(C(=O)CSc2nc3ccccc3[nH]2)c(C)n1CC1CCCO1 (stereo not drawn),32,-13,72*,11,15
COc1ccc(-c2cc(C(=O)OCC(=O)N3CCCC3)c3ccccc3n2)cc1,6,5,15,-2,-2
COc1cccc(NC(=O)CN(C)C(=O)c2cn(-c3ccccc3)nc2-c2cccs2)c1,11,-7,61*,2,0
C=CCC[C@H](Cc1ccc(F)cc1)C(=O)OC[C@@H](Cc1c[nH]c2ccccc12)NC(=O)[C@H](CC=C)CC(=O)NCCO,14,-6,51*,0,-1
Nc1ccc2c(c1)Cc1cc([N+](=O)[O-])ccc1-2,24,-13,32,31*,22*
CCOC(=O)Cc1csc(NC(=O)/C=C/c2ccc(Br)o2)n1,9,-5,49*,5,4
CCOC(=O)C1CCCN(CC(=O)c2ccc(F)cc2)C1 (stereo not drawn),57*,-8,54*,-1,0
Cc1cccc(OCC(=O)NNc2c3ccccc3nc3ccccc23)c1,16,-12,61*,3,1
Cc1cccc2nc(-c3ccccc3)c(-c3ccc(CN4CCC(c5nc6ccccc6[nH]5)CC4)cc3)nc12,10,·,15,·,·
COC(=O)c1cc(S(=O)(=O)N2CCCC(C)C2)c[nH]1 (stereo not drawn),2,-7,-8,1,0
O=C(Nc1ccc(-n2cnnn2)cc1)c1cc(S(=O)(=O)N2CCCC2)ccc1Cl,6,·,-14,·,·
CN(c1ccccc1)S(=O)(=O)c1cccc(NC(=O)C2CCCO2)c1 (stereo not drawn),3,3,-5,1,1
CC(=O)C1CCC2C3CCC4=CC(=O)CC[C@]4(C)[C@@]3(F)C(O)C[C@]12C (stereo partly drawn),2,-15,1,4,0
N/C(=N\OC(=O)COc1ccc2ccccc2c1)c1ccccn1,48*,-13,23,13,10
COCCCNC(=O)[C@H]1O[C@@H](n2cnc3c(=O)[nH]c(N)nc32)[C@H](O)[C@@H]1O,1,·,-12,·,·
CC1CN(Cc2ccccc2)C(=S)N(c2ccccc2)C1=O (stereo not drawn),2,·,-7,·,·
SMILES,TAAR1 ag,OXTR potentiator,TAAR1 antag,V1R ag counter,OXTR ag
O=C(Nc1cccc(C(=O)NC2CC2)c1)c1ccc(Cl)c(S(=O)(=O)N2CCOCC2)c1,17,-6,32,1,0
O/N=C(\Cn1ccnc1)c1ccccc1,37,·,-16,·,·
COc1ccc(-c2cc(C(=O)N3CCN(c4ccccc4)CC3)c3ccccc3n2)cc1,12,-1,48,0,-1
CC(Oc1ccc(C#N)cc1)C(=O)Nc1ccc(-n2cnnn2)cc1 (stereo not drawn),44*,·,17,·,·
Cc1cc(C)cc(NC(=S)N(Cc2cccc(Br)c2)CC2CCC(C(=O)O)CC2)c1 (stereo not drawn),2,-11,8,-1,0
N#Cc1ccccc1S(=O)(=O)N1CCN(c2nc(-c3cccnc3)nc3ccccc23)CC1,17,·,51*,·,·
CC(C)c1ccccc1NC(=O)COC(=O)c1c2c(nc3ccccc13)CCN(Cc1ccccc1)C2,12,-13,59*,-1,-1
COc1ccccc1N(C(C)=O)C1=C(Cl)C(=O)c2ccccc2C1=O,15,·,57*,·,·
COc1ccc(-c2cc(C(=O)N3CCN(c4ccccn4)CC3)c3ccccc3n2)cc1,20,2,53*,1,0
CN(C)S(=O)(=O)Oc1cccc(C(=O)Nc2ccc(Cl)c(Cl)c2)c1,41*,-30,61*,9,8
CCCNC(=O)c1cc(C2CCCN(C(=O)c3ccc4ccccc4c3)C2)on1 (stereo not drawn),-1,·,-3,·,·
C=CC[C@H](CC(=O)N(CCO)Cc1ccccc1)C(=O)NC[C@H](OC(=O)[C@@H](CC=C)CC(=O)OC(C)(C)C)c1ccccc1,13,-7,49*,-1,-1
CC(C)[C@H](NC(=O)OCc1ccccc1)C(=O)OCc1cc(=O)oc2cc(O)ccc12,5,-16,54*,5,5
COc1ccc(NC(=O)CN(C)CC(=O)Nc2cccc(F)c2)cc1S(=O)(=O)N1CCCCC1,6,·,13,·,·
COC(=O)C1=C(Cn2cnc3ccccc32)NC(=O)NC1c1cc(C)ccc1C (stereo not drawn),5,-2,28,6,0
S=C(Nc1ccc(Cl)cc1)NC1CC2CCC(C1)N2Cc1ccccc1 (stereo not drawn),25,-12,20,14,21*
CCOc1cc(CNCCc2ccc(S(N)(=O)=O)cc2)cc(Cl)c1OCc1ccccc1,·,-14,·,22*,37*
Cc1ccc(C(=O)N2CCCCC2)cc1NC1=C(Cl)C(=O)N(Cc2ccccc2)C1=O,4,-10,50*,4,4
CC(C)(C)c1ccc(CC(=O)N2CCC2(C)C(=O)NS(=O)(=O)c2ccc3c(c2)CCO3)cc1 (stereo not drawn),2,·,-19,·,·
CCN1C(=O)N[C@@H](c2cccc(C(F)(F)F)c2)C(C(=O)OC)=C1C,9,-11,1,0,-2
COc1ccc(N(CC(=O)N2CCc3ccccc3C2)S(C)(=O)=O)cc1,42*,-5,2,1,0
CCOc1cc(N2CCOCC2)c(OCC)cc1NC(=O)c1cc(-c2ccco2)nc2ccccc12,15,-3,71*,0,-1
Nc1ccc2c3c(cccc13)CC2,18,-8,32,46*,46*
O=C(COc1ccccc1)NC(=S)Nc1cccc2c(O)cccc12,42*,·,12,·,·
